From ChEMBL document CHEMBL1144909, “Design, synthesis, and biological evaluation of a series of fluoroquinoanthroxazines with contrasting dual mechanisms of action against topoisomerase II and G-quadruplexes” (J Med Chem, 2003) come the findings set out here.

The structures appear in SMILES notation. Active and inactive are the calls of the source. No cut-off for these calls is given here.

The target in test [1] is T1, DNA polymerase I, thermostable (Thermus aquaticus, UniProt P19821). In words: Inhibition of Taq DNA polymerase by TRAP assay.
T1 sequence (P19821 whole entry): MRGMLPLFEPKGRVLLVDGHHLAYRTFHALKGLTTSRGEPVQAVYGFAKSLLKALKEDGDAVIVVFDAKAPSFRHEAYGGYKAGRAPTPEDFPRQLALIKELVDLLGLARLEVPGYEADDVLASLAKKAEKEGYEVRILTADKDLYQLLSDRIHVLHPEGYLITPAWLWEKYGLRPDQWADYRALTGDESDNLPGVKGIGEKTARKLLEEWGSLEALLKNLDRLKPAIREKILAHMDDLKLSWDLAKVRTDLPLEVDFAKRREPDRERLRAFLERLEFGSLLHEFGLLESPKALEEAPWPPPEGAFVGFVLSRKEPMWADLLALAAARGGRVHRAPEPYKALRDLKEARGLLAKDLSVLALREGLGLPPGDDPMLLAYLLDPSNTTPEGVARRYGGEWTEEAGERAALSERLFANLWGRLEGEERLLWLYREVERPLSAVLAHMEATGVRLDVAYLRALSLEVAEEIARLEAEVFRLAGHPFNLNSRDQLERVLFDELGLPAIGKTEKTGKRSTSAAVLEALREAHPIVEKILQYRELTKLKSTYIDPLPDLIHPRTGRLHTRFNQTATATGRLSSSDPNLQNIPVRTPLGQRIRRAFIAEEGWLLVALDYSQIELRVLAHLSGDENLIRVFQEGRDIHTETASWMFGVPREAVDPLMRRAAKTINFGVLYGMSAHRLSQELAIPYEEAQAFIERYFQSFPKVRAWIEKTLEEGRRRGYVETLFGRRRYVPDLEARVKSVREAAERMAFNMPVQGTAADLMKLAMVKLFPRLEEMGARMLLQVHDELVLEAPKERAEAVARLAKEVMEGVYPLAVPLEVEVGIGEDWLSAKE
Test [2] deals with T2, DNA topoisomerase II (Homo sapiens) (UniProt P11388+Q02880). The experiment in a line: Inhibition against decatenation activity of DNA topoisomerase II at a concentration of 100 uM. The test is classed as protein assay. In a few lines: (§1)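 Human topoisomerase II (2 units) was then added for 30 min at 37 °C. Sarkosyl stop; products resolved on 1% agarose with ethidium bromide; decatenated kDNA quantified by densitometry.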

The subject of test [3] is RPMI-8226. The experiment in a line: Cytotoxicity of compound against 8226/S cells. The format is functional, Homo sapiens. The procedure, abridged:
(§2)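 MTT assay. Exponentially growing cells (1–2 × 10^3 per well) seeded day 0; graded compound concentrations added day 1; on day 4, MTT (1 mg/mL in DPBS) added for 4 h at 37 °C. 8226/S (RPMI 8226 myeloma) and doxorubicin-resistant, topoisomerase II-reduced 8226/DOX1V; MCF7 breast cells. Myeloma values are the mean ± SD of four experiments; IC50 in μM.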

Test [4] concerns MCF7. The experiment in a line: Cytotoxicity of compound was tested against MCF-7 breast cancer cells. To be noted: Homo sapiens. The format is functional, cell-based. The procedure, abridged:
as §2

In test [5] the test system is RPMI-8226. In words: Cytotoxicity of compound against 8226/DOX1V cells. The format is functional, Homo sapiens. The procedure, abridged: as §2
The target in test [6] is T1, DNA polymerase I, thermostable. The experiment in a line: Inhibition of Taq DNA polymerase.
Test [7] in a line: Ratio of cytotoxicity of DOX1V/S cells. The test is classed as functional. The procedure, abridged: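 Ratio of IC50 in 8226/DOX1V (doxorubicin-resistant, reduced topoisomerase II) to IC50 in parental 8226/S. Both IC50s come from a 3-day MTT assay, each the mean of four experiments.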
Test [8] concerns the target T2, DNA topoisomerase II (Homo sapiens). In words: Inhibition against decatenation activity of DNA topoisomerase II at a concentration of 3.2 uM. The format is protein assay. The procedure, abridged:
as §1

A word on the IC50: it is the concentration that inhibits the measured activity by half. A lower IC50 goes with greater potency in that assay. What is called inhibition is the share of the control response that was lost under treatment.

For the compound `N[C@@H]1CCN(c2c(F)cc3c(=O)c(C(=O)O)cn4c3c2Oc2c-4ccc3c2ccc2ccccc23)C1`, the values for the IC50 in test [1], in test [4] and in test [6] were 5.6 µM, 0.46 µM and 0.06 µM, respectively. For the same compound, in test [2], the inhibition result was “inactive”. Moreover, the Average in test [3] amounted to 0.324 µM; in test [5] it was 0.501 µM. Further, in test [7], the Ratio is recorded as 1.55.
For `N[C@H]1CCN(c2c(F)cc3c(=O)c(C(=O)O)cn4c3c2Oc2cc3c(ccc5ccccc53)cc2-4)C1`, the inhibition entry in test [2] is “inactive”. The Average in test [3] and in test [5] was over 10 µM each time. In addition, the IC50 in test [4] was determined as 14.2 µM; in test [6] it was 5.7 µM.
Turning to `N[C@H]1CCN(c2c(F)cc3c(=O)c(C(=O)O)cn4c3c2Oc2c-4ccc3c2ccc2ccccc23)C1`, the IC50 in test [1] came out at 21 µM; in test [4] it was 1.1 µM; in test [6], 0.67 µM. Moreover, the inhibition entry in test [2] is “inactive”. Further, the Average worked out at 0.69 µM in test [3] and 2.775 µM in test [5]. Besides, the Ratio in test [7] was found to be 4.02.
For `N[C@@H]1CCN(c2c(F)cc3c(=O)c(C(=O)O)cn4c3c2Oc2cc3c(ccc5ccccc53)cc2-4)C1`, in test [2], the inhibition result was “inactive”. Further, the Average in test [3] is 5.46 µM; in test [5] it was over 10 µM. Further, the half-maximal inhibitory concentration (IC50) in test [4] was determined as 4.3 µM; in test [6], 2.4 µM.
Consider `COc1cccc2c1C(=O)c1c(O)c3c(c(O)c1C2=O)C[C@@](O)(C(=O)CO)C[C@@H]3O[C@H]1C[C@H](N)[C@H](O)[C@H](C)O1` [DOXORUBICIN], for which the Average in test [3] turned out to be 0.037 µM; in test [5], 0.32 µM. In addition, in test [7], the Ratio was determined as 8.65.
Consider `N[C@H]1CCN(c2c(F)cc3c(=O)c(C(=O)O)cn4c3c2Oc2ccccc2-4)C1`, for which, in test [8], the inhibition was 50%.
